Common to all, as to assay type: functional
Assay [1] relates to Bacillus subtilis. Description: Antimicrobial activity against Bacillus subtilis NCIM 2718 after 18 hrs by broth microdilution assay. The following applies: NCIM 2718, 18 h. A digest of the protocol: (§1)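 MIC by broth microdilution in Mueller Hinton broth, final inoculum 5 × 10⁵ CFU/ml. Compounds dissolved in absolute ethanol (10 mg per 1 ml stock), then serially diluted into successive wells. Incubated with organism at 37 °C for 18 h with growth and sterility controls, ethanol blank, and uninoculated dilutions checked for precipitation. Then 0.01% resazurin added, read after 2 h further incubation.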
On the technique in general: Broth dilution looks for growth in wells or tubes with falling amounts of substance.

Assay [2] deals with Staphylococcus aureus. Description: Antimicrobial activity against Staphylococcus aureus NCIM 5021 after 18 hrs by broth microdilution assay. Conditions: NCIM 5021, 18 h. The method, boiled down: as §1
The test system of assay [3] is Pseudomonas aeruginosa. As to the kind of experiment: Antimicrobial activity against Pseudomonas aeruginosa NCIM 5029 after 18 hrs by broth microdilution assay. The following applies: NCIM 5029, 18 h. A digest of the protocol:
as §1

Molecules are shown by their SMILES. Values after ≈ are worked out from the molar mass of the structure shown.

As usually defined, the MIC is the least concentration at which growth counts as inhibited. A high value points to a less susceptible organism. Consider `CN1C(=O)C[C@@]2(C1=O)[C@@H](c1ccccc1O)CN(C)[C@@]21C(=O)Nc2ccccc21`, for which the MIC came out at 639 µM (≈ 250 µg/mL) in assay [1], 639 µM (≈ 250 µg/mL) in assay [2] and 80 µM (≈ 31.3 µg/mL) in assay [3].

Turning to `CN1C(=O)C[C@@]2(C1=O)[C@@H](c1ccccc1O)CN(C)[C@@]21C(=O)N(C)c2ccccc21`, the values for the MIC in assay [1], in assay [2] and in assay [3] were 617 µM (≈ 250 µg/mL), 617 µM (≈ 250 µg/mL) and 77 µM (≈ 31.2 µg/mL), respectively.

With `COc1ccc([C@H]2CN(C)[C@@]3(C(=O)Nc4ccccc43)[C@@]23CC(=O)N(C)C3=O)cc1`, the MIC in assay [1] is 617 µM (≈ 250 µg/mL); in assay [2] it was 617 µM (≈ 250 µg/mL); in assay [3] it was 154 µM (≈ 62.4 µg/mL).

On to `COc1ccc([C@H]2CN(C)[C@@]3(C(=O)N(C)c4ccccc43)[C@@]23CC(=O)N(C)C3=O)cc1`, for which the minimum inhibitory concentration (MIC) in assay [1] was determined as 596 µM (≈ 250 µg/mL); in assay [2] it was 298 µM (≈ 125 µg/mL); in assay [3], 298 µM (≈ 125 µg/mL).

With `C#CCN1C(=O)[C@]2(c3ccccc31)N(C)C[C@H](c1ccccc1O)[C@]21CC(=O)N(C)C1=O`, the MIC in assay [1] came out at 291 µM (≈ 125 µg/mL); in assay [2] it was 291 µM (≈ 125 µg/mL); in assay [3], 146 µM (≈ 62.7 µg/mL).

As for `COc1ccc([C@H]2CN(C)[C@@]3(C(=O)N(Cc4ccccc4)c4ccccc43)[C@@]23CC(=O)N(C)C3=O)cc1`, the minimum inhibitory concentration (MIC) in assay [1] came to 504 µM (≈ 250 µg/mL); in assay [2], 252 µM (≈ 125 µg/mL); in assay [3] it was 252 µM (≈ 125 µg/mL).

Consider `CN1C(=O)C[C@@]2(C1=O)[C@@H](c1ccc(Cl)cc1)CN(C)[C@@]21C(=O)Nc2ccccc21`, for which the minimum inhibitory concentration (MIC) in assay [1] was found to be 610 µM (≈ 250 µg/mL); in assay [2], 305 µM (≈ 125 µg/mL); in assay [3] it was 152 µM (≈ 62.3 µg/mL).

Take `CN1C(=O)C[C@@]2(C1=O)[C@@H](c1ccc(Cl)cc1)CN(C)[C@@]21C(=O)N(C)c2ccccc21`: the MIC in assay [1] came out at 590 µM (≈ 250 µg/mL); in assay [2] it was 295 µM (≈ 125 µg/mL); in assay [3], 147 µM (≈ 62.3 µg/mL).

For `Cc1ccc([C@H]2CN(C)[C@@]3(C(=O)Nc4ccccc43)[C@@]23CC(=O)N(C)C3=O)cc1`, the MIC in assay [1] was determined as 642 µM (≈ 250 µg/mL); in assay [2], 321 µM (≈ 125 µg/mL); in assay [3] it was 321 µM (≈ 125 µg/mL).

Regarding `CC1(C)S[C@@H]2[C@H](NC(=O)[C@H](N)c3ccccc3)C(=O)N2[C@H]1C(=O)O` [AMPICILLIN], the MIC was 168 µM (≈ 58.7 µg/mL) in assay [1], 84 µM (≈ 29.4 µg/mL) in assay [2] and 168 µM (≈ 58.7 µg/mL) in assay [3].

On to `CN(C)[C@@H]1C(O)=C(C(N)=O)C(=O)[C@@]2(O)C(O)=C3C(=O)c4c(O)cccc4[C@@](C)(O)[C@H]3C[C@@H]12` [TETRACYCLINE], for which the MIC in assay [1] amounted to 1 µM (≈ 0.444 µg/mL); in assay [2], 2 µM (≈ 0.889 µg/mL); in assay [3], 4 µM (≈ 1.78 µg/mL).

The values above are taken from ChEMBL document CHEMBL1208687, “Synthesis, antibacterial activity evaluation and QSAR studies of novel dispiropyrrolidines” (2010).
